Results on two compounds are retold here after ChEMBL document CHEMBL4680120, “Novel anti-Alzheimer phenol-lipoyl hybrids: Synthesis, physico-chemical characterization, and biological evaluation” (Eur J Med Chem, 2020).

Data set [1] is described as follows: Stability in simulated gastric fluid at pH 1.2 assessed as relative difference measured after 15 mins in presence of pepsin by HPLC analysis. The format is ADME. The conditions noted are these: isolated protein, pH 1.2, 0.25 h. An outline of the steps:
(§1)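 Incubation in simulated gastric fluid (pH 1.2, pepsin) or simulated intestinal fluid (pH 6.8, pancreatin). Aliquots deproteinized with ice-cold acetonitrile, centrifuged at 4°C and 12000 rpm for 10 min, filtered, analyzed by HPLC. RD% = (Ci − Cf)/Ci × 100. Stable if RD < 5%. Means of three experiments.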

Data set [2] can be described thus: Stability in simulated gastric fluid at pH 1.2 assessed as relative difference measured after 30 mins in presence of pepsin by HPLC analysis. The data set is classed as ADME. The conditions noted are these: isolated protein, pH 1.2, 0.5 h. In a few lines: as §1
For data set [3], the system named is SH-SY5Y. Briefly: Cytotoxicity against human SH-SY5Y cells assessed as reduction in cell viability at 1 to 250 mg/l measured after 48 hrs by MTT assay. The conditions noted are these: dose 1-250 mg/L. The format is cell-based. An outline of the steps: (§2)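 SH-SY5Y cells grown in DMEM/F12 with 10% FBS and differentiated with retinoic acid (10 μM), seeded at 1×10^4 per well and cultured 24 h. Cells were given hybrids at 1–250 mg/L with or without Aβ1-42 (20 μM) for 48 h. MTT (5 mg/mL) added for 4 h at 37°C, DMSO solubilization, read at 570/630 nm. LDH read at 450 nm. Five independent experiments.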

Data set [4] concerns SH-SY5Y. As to the kind of experiment: Neuroprotective activity against amyloid beta (1 to 42)-induced toxicity in human SH-SY5Y cells assessed as increase in cell viability at 1 to 250 mg/l measured after 48 hrs by LDH release assay. The data set is classed as functional, cell-based. The conditions noted are these: dose 1-250 mg/L. In a few lines: as §2
The test system of data set [5] is SH-SY5Y. Briefly: Neuroprotective activity against amyloid beta (1 to 42)-induced apoptosis in human SH-SY5Y cells assessed as decrease in DNA fragmentation at IC50 measured after 48 hrs by Hoechst 33258 staining based fluorescence microscopic assay. The data set is classed as functional, cell-based. In a few lines: (§3)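 Differentiated SH-SY5Y cells, 4×10^4 per well, exposed 48 h to Aβ1-42 (20 μM) with or without hybrid. Fixed in 4% paraformaldehyde for 30 min, stained with Hoechst 33258 for 15 min. Nuclear chromatin condensation and DNA fragmentation scored by fluorescence microscopy at ×200.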

For data set [6], the system named is SH-SY5Y. Briefly: Neuroprotective activity against amyloid beta (1 to 42)-induced apoptosis in human SH-SY5Y cells assessed as decrease in DNA condensation at IC50 measured after 48 hrs by Hoechst 33258 staining based fluorescence microscopic assay. The data set is classed as functional, cell-based. In a few lines: as §3
The test system of data set [7] is SH-SY5Y. Briefly: Neuroprotective activity against amyloid beta (1 to 42)-induced apoptosis in human SH-SY5Y cells assessed as early apoptotic cells at IC50 measured after 48 hrs by Annexin-V/Propidium iodide staining based flow cytometry (reference value: 0.74%). The format is functional.
Data set [8] concerns SH-SY5Y. As to the kind of experiment: Neuroprotective activity against amyloid beta (1 to 42)-induced apoptosis in human SH-SY5Y cells assessed as necrotic cells at IC50 measured after 48 hrs by Annexin-V/Propidium iodide staining based flow cytometry (reference value: 6.99%). The format is functional.
The test system of data set [9] is SH-SY5Y. Briefly: Neuroprotective activity against amyloid beta (1 to 42)-induced toxicity in human SH-SY5Y cells assessed as decrease in APOE mRNA expression at IC50 measured after 48 hrs by SYBR green dye based RT-qPCR analysis. The format is functional, cell-based. In a few lines: (§4)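 Differentiated SH-SY5Y cells in 6-well plates treated 48 h with Aβ1-42 (20 μM) with or without hybrid. mRNA of AD-related genes measured by RT-qPCR, normalized to β-actin. Expressed as fold change versus untreated cells. Triplicate experiments.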

Data set [10] has as its system SH-SY5Y. Briefly: Neuroprotective activity against amyloid beta (1 to 42)-induced toxicity in human SH-SY5Y cells assessed as decrease in APP mRNA expression at IC50 measured after 48 hrs by SYBR green dye based RT-qPCR analysis. The format is functional, cell-based. In a few lines:
as §4

Data set [11] concerns SH-SY5Y. Briefly: Neuroprotective activity against amyloid beta (1 to 42)-induced toxicity in human SH-SY5Y cells assessed as decrease in TNFalpha mRNA expression at IC50 measured after 48 hrs by SYBR green dye based RT-qPCR analysis. The data set is classed as functional, cell-based. An outline of the steps: as §4
Data set [12] has as its system SH-SY5Y. Briefly: Neuroprotective activity against amyloid beta (1 to 42)-induced toxicity in human SH-SY5Y cells assessed as decrease in EGFR mRNA expression at IC50 measured after 48 hrs by SYBR green dye based RT-qPCR analysis. The data set is classed as functional, cell-based. An outline of the steps:
as §4

In data set [13] the test system is SH-SY5Y. Briefly: Neuroprotective activity against amyloid beta (1 to 42)-induced toxicity in human SH-SY5Y cells assessed as decrease in MAPT mRNA expression at IC50 measured after 48 hrs by SYBR green dye based RT-qPCR analysis. The data set is classed as functional, cell-based. In a few lines:
as §4

The subject of data set [14] is SH-SY5Y. As to the kind of experiment: Neuroprotective activity against amyloid beta (1 to 42)-induced toxicity in human SH-SY5Y cells assessed as decrease in BDNF mRNA expression at IC50 measured after 48 hrs by SYBR green dye based RT-qPCR analysis. The data set is classed as functional, cell-based. An outline of the steps:
as §4

The test system of data set [15] is SH-SY5Y. As to the kind of experiment: Neuroprotective activity against amyloid beta (1 to 42)-induced toxicity in human SH-SY5Y cells assessed as decrease in BACE1 mRNA expression at IC50 measured after 48 hrs by SYBR green dye based RT-qPCR analysis. The data set is classed as functional, cell-based. In a few lines: as §4
The subject of data set [16] is SH-SY5Y. Briefly: Neuroprotective activity against amyloid beta (1 to 42)-induced toxicity in human SH-SY5Y cells assessed as increase in PSEN mRNA expression at IC50 measured after 48 hrs by SYBR green dye based RT-qPCR analysis. The data set is classed as functional, cell-based. In a few lines: as §4
Data set [17] deals with SH-SY5Y. Briefly: Neuroprotective activity against amyloid beta (1 to 42)-induced toxicity in human SH-SY5Y cells assessed as increase in ADAM10 mRNA expression at IC50 measured after 48 hrs by SYBR green dye based RT-qPCR analysis. The data set is classed as functional, cell-based. In a few lines: as §4
For data set [18], the system named is Erythrocyte. As to the kind of experiment: Antioxidant activity in human RBC assessed as increase in total antioxidant capacity level up to 400 ug/ml measured after 72 hrs relative to control. The format is functional. As to conditions: dose microg/ml <=400.
Data set [19] concerns Erythrocyte. As to the kind of experiment: Cytoprotective activity against H2O2-induced oxidative damage in human RBC assessed as increase in cell viability measured after 72 hrs by MTT assay. The format is functional, cell-based.
The test system of data set [20] is Erythrocyte. As to the kind of experiment: Cytoprotective activity against H2O2-induced oxidative damage in human RBC assessed as increase in cell viability measured after 72 hrs by LDH release assay. The data set is classed as functional, cell-based. An outline of the steps:
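Heparinized whole blood cultured with phytohemagglutinin. Cells were co-incubated with 50 or 100 μM hybrid and H2O2 (25 μM). Viability was read by MTT: lymphocytes at 2×10^5 per well, MTT 4 h at 37°C, formazan dissolved in DMSO, absorbance 570 nm. LDH release was measured on 100 μL medium with a commercial kit. Results are relative to untreated control.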

For data set [21], the system named is Erythrocyte. Briefly: Cytoprotective activity against H2O2-induced oxidative damage in human RBC assessed as recovery of H2O2-induced cell death at 50 to 100 uM measured after 72 hrs by LDH release assay relative to control. The data set is classed as functional. The conditions noted are these: dose 50-100 µM. In a few lines:
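Heparinised human whole blood cultured in phytohemagglutinin-containing chromosome medium and co-incubated with hybrids and H2O2 at 37C for 72 h. LDH released into the culture medium was measured with a commercial kit. Triton X-100 served as positive control, with untreated cultures as reference. Cytoprotection was expressed as viability relative to control.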

The subject of data set [22] is Erythrocyte. Briefly: Cytoprotective activity against H2O2-induced oxidative damage in human RBC assessed as restoration of antioxidant activity measured after 72 hrs by TAC assay. The format is functional, cell-based.

Calls of active or inactive are those of the source. The calls are words filed in the database; no cut-off is given here.

As to `COc1cc(/C=C/C(=O)NCCCNC(=O)CCCCC2CCSS2)ccc1O` (centres undefined), the “fold change (FC)” value in data set [1] is reported as 0.36%; in data set [2] it was 0.43%. The Activity entry with SH-SY5Y [3] was “Non-Toxic”; in the data set with SH-SY5Y [7] it was 1.19%; in the data set with SH-SY5Y [8] it was 1.13%; with Erythrocyte [18], 6.7%; in the data set with Erythrocyte [19], “Dose-dependent effect”; in the data set with Erythrocyte [20] it was “Dose-dependent effect”. For the same compound, the Activity in the data set on Erythrocyte [21] was 0.4%; in the data set with Erythrocyte [22] it was “Dose-dependent effect”. For the same compound, the result in the data set on SH-SY5Y [4], in the data set with SH-SY5Y [5], in the data set with SH-SY5Y [6], in the data set with SH-SY5Y [9], in the data set with SH-SY5Y [10] and in the data set with SH-SY5Y [11] was Active. Besides, the outcome with SH-SY5Y [12], with SH-SY5Y [13], in the data set with SH-SY5Y [14], with SH-SY5Y [15], in the data set with SH-SY5Y [16] and in the data set with SH-SY5Y [17] was Active.
In the case of `O=C(CCCCC1CCSS1)NCCCCCOC(=O)Cc1ccc(O)c(O)c1` (centres undefined), the “fold change (FC)” value in data set [1] was 35.42%; in data set [2] it was 79.35%. The Activity entry in the data set on SH-SY5Y [3] was “Non-Toxic”; in the data set on SH-SY5Y [7] it was 1.86%; in the data set on SH-SY5Y [8] it was 1.04%; in the data set on Erythrocyte [18] it was 32.3%; in the data set with Erythrocyte [19] it was “Dose-dependent effect”; in the data set on Erythrocyte [20] it was “Dose-dependent effect”. Also, the Activity was 0.4% in the data set with Erythrocyte [21] and “Dose-dependent effect” in the data set with Erythrocyte [22]. Further, the result in the data set on SH-SY5Y [4], in the data set with SH-SY5Y [5], in the data set with SH-SY5Y [6], in the data set with SH-SY5Y [9], in the data set on SH-SY5Y [10] and with SH-SY5Y [11] was Active. Also, the outcome in the data set on SH-SY5Y [12], with SH-SY5Y [13], with SH-SY5Y [14], in the data set on SH-SY5Y [15], in the data set with SH-SY5Y [16] and with SH-SY5Y [17] was Active.
